Measured values taken from ChEMBL document CHEMBL4024748, “Development of Potent Type I Protein Arginine Methyltransferase (PRMT) Inhibitors of Leukemia Cell Proliferation” (J Med Chem, 2017).
The source made the active and inactive calls. The rule behind the calls is not given here.

Tests used:
[1] = target: Protein arginine N-methyltransferase 1 (Rattus norvegicus) (UniProt Q63009); assay: Uncompetitive inhibition of rat His-tagged PRMT1 (11 to 353 residues) expressed in Escherichia coli BL21(DE3) using biotinylated H4 peptide (1 to 21 residues) as substrate in presence of varying concentrations of [3H]SAM
Procedure, shortened: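 Kinetic mode-of-action study using the radiolabel method with His6-rPRMT1(11–353). IC50 measured at varied peptide substrate or varied SAM concentrations, with the other component fixed. 15 min enzyme–compound preincubation, then 60 min reaction at RT with [3H]-SAM, Flashplate capture and Microbeta counting.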

[2] = target: Protein arginine N-methyltransferase 1 (Rattus norvegicus) (UniProt Q63009); assay: Binding affinity to rat His-tagged PRMT1 (11 to 353 residues) expressed in Escherichia coli BL21(DE3) at 200 uM by 1D 1H CPMG-NMR spectroscopic method
Procedure, shortened: (§1)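 Rat PRMT1 (11–353), N-His6, expressed in E. coli BL21(DE3) with 0.4 mM IPTG at 16°C. Purified by Ni affinity and Superdex200. NMR used 5 µM PRMT1 in phosphate buffer pH 7.4 (20 mM NaH2PO4, 20 mM Na2HPO4, 100 mM NaCl) in D2O. Ligand at 200 µM in 5% DMSO-d6. CPMG run with 5, 2 and 1 µM PRMT1, plus STD.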

[3] = target: Protein arginine N-methyltransferase 1 (Rattus norvegicus) (UniProt Q63009); assay: Binding affinity to rat His-tagged PRMT1 (11 to 353 residues) expressed in Escherichia coli BL21(DE3) at 200 uM by STD-NMR spectroscopic method; procedure, shortened: as §1
[4] = target: Protein arginine N-methyltransferase 5 (Homo sapiens, UniProt O14744); assay: Inhibition of PRMT5 (unknown origin) incubated for 15 mins followed by substrate addition measured after 60 mins by AlphaLisa method
Procedure, shortened: (§2)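 AlphaLISA. Enzyme and substrate in 1x assay buffer, compound at 1% DMSO final. Enzyme preincubated with compound 15 min at room temperature, then substrate added. Reaction 60 min at room temperature, then bead mix added and incubated 60 min under subdued light before signal read.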

[5] = target: T1, Protein arginine N-methyltransferase 6 (Homo sapiens, UniProt Q96LA8); assay: Inhibition of PRMT6 (unknown origin) incubated for 15 mins followed by substrate addition measured after 60 mins by AlphaLisa method; procedure, shortened: as §2
Target sequence in this assay (Q96LA8 whole entry): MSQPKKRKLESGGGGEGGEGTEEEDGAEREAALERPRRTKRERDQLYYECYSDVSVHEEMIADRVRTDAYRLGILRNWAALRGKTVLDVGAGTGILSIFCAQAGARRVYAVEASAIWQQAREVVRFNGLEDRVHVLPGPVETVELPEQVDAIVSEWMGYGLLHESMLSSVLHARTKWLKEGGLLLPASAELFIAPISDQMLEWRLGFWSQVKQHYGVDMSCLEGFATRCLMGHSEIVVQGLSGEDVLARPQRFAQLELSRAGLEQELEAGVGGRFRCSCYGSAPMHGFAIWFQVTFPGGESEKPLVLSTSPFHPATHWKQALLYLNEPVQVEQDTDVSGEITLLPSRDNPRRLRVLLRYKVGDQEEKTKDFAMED

[6] = target: Histone-lysine N-methyltransferase, H3 lysine-79 specific (Homo sapiens) (UniProt Q8TEK3); assay: Inhibition of DOT1L (unknown origin) at 50 uM incubated for 15 mins followed by substrate addition measured after 60 mins by Alpha screen assay
Procedure, shortened: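 DOT1L by AlphaScreen. Enzyme and substrate in 1x assay buffer, compound at 1% DMSO final. Enzyme preincubated with compound 15 min at room temperature, substrate added, reaction 60 min at room temperature. Acceptor/donor bead mix added and incubated 60 min at room temperature under subdued light.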

[7] = target: Histone-lysine N-methyltransferase EZH2 (Homo sapiens) (UniProt Q15910); assay: Inhibition of EZH2 (unknown origin) at 50 uM incubated for 15 mins followed by substrate addition measured after 60 mins by radioisotope assay
[8] = target: DNMT3A2/3L complex (Homo sapiens) (UniProt Q9Y6K1+Q9UJW3); assay: Inhibition of DNMT3A/3L (unknown origin) at 50 uM incubated for 15 mins followed by substrate addition measured after 60 mins by radioisotope assay; type: protein-complex assay
[9] = target: Histone-lysine N-methyltransferase SUV39H1 (Homo sapiens) (UniProt O43463); assay: Inhibition of SUV39H1 (unknown origin) at 50 uM incubated for 15 mins followed by substrate addition measured after 60 mins by AlphaLisa method
Procedure, shortened: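 SUV39H1 AlphaLISA at 50 and 100 µM compound, 1% DMSO final. Enzyme preincubated 15 min at room temperature, substrate reaction 60 min at RT. Bead mix then added for 60 min at RT in subdued light before signal collection.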

[10] = target: N-lysine methyltransferase SMYD2 (Homo sapiens) (UniProt Q9NRG4); assay: Inhibition of SMYD2 (unknown origin) at 100 uM incubated for 15 mins followed by substrate addition measured after 240 mins by AlphaLisa method
Procedure, shortened: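 SMYD2 AlphaLISA at 50 and 100 µM compound, 1% DMSO final. Enzyme preincubated 15 min at RT, then substrate added and reacted 240 min at RT. Bead mix added and incubated 60 min at RT in subdued light before reading.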

[11] = target: Histone acetyltransferase KAT2A (Homo sapiens) (UniProt Q92830); assay: Inhibition of GCN5 (unknown origin) at 100 uM incubated for 15 mins followed by substrate addition measured after 60 mins by radioisotope assay
[12] = target: Histone acetyltransferase KAT2A (Homo sapiens) (UniProt Q92830); assay: Inhibition of GCN5 (unknown origin) at 50 uM incubated for 15 mins followed by substrate addition measured after 60 mins by radioisotope assay
[13] = system: RS4-11; assay: Cytotoxicity against human RS4:11 cells assessed as decrease in cell viability after 96 hrs by Cell-Titer Glo assay; type: functional, cell-based
Procedure, shortened: (§3)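 Cells kept at 37°C, 5% CO2, exposed to compound or DMSO control for 96 h. Viability read by CellTiter-Glo luminescence after 2 min shaking to lyse and 10 min at room temperature. Triplicate wells, normalised to control cells. For long-term growth, log-phase seeding densities; cells counted and replated to the starting density with fresh compound on days 4 and 8.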

[14] = system: MV4-11; assay: Cytotoxicity against human MV4-11 cells assessed as decrease in cell viability at 6.25 to 12.5 uM after 96 hrs by Cell-Titer Glo assay; type: functional, cell-based; procedure, shortened: as §3
[15] = system: MRC5; assay: Cytotoxicity against human MRC5 cells assessed as decrease in cell viability at 6.25 to 25 uM after 96 hrs by Cell-Titer Glo assay; type: cell-based; details: mrc5, 96 h
Procedure, shortened: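 Normal HUV-EC-C, MRC-5 and RCTEC cells at 37°C, 5% CO2, given compound or DMSO control for 96 h. Viability by CellTiter-Glo luminescence after 2 min shaking and 10 min at room temperature. Triplicate wells, normalised to control cells.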

[16] = system: MV4-11; assay: Antiproliferative activity against human MV4-11 cells assessed as decrease in cell viability measured at day 8 by Cell-Titer Glo assay; type: functional, cell-based; details: MV4-11, 192 h; procedure, shortened: as §3
[17] = system: MV4-11; assay: Antiproliferative activity against human MV4-11 cells assessed as decrease in cell viability measured at day 12 by Cell-Titer Glo assay; type: functional, cell-based; details: MV4-11, 288 h; procedure, shortened: as §3
[18] = target: T1, Protein arginine N-methyltransferase 6; assay: Inhibition of PRMT6 in human MV411 cells assessed as reduction in H3R2me2a levels after 48 hrs by Western blot analysis; type: cell-based
Procedure, shortened: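 MV4-11 cells (37°C, 5% CO2) exposed to compound for 48 h across a range of doses. Histone H3R2 asymmetric dimethylation read by western blot. Membranes blocked in 5% milk/PBST, primary antibody overnight at 4°C, then 1:10000 HRP donkey anti-rabbit secondary for 1 h.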
Target sequence in this assay (Q96LA8 whole entry, looked up): as the sequence (Q96LA8 whole entry) above

[19] = system: MV4-11; assay: Induction of apoptosis in human MV4-11 cells after 96 hrs by annexin V-FITC/propidium iodide staining-based flow cytometric method; type: functional, cell-based
Procedure, shortened: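 MV4-11 cells in 6-well plates with compound or DMSO control, harvested at 96 h. Stained with an Annexin V-FITC apoptosis detection kit and analysed by flow cytometry. Mean ± SD of three replicates.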

[20] = system: MV4-11; assay: Upregulation of MNDA mRNA levels in human MV4-11 cells by qRT-PCR analysis; type: functional, cell-based
Procedure, shortened: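 Treated MV4-11 cells analysed by SYBR Green qRT-PCR, with B2M as internal control. Fold change calculated by the ΔΔCt method. Samples run in triplicate and reported as mean ± SD.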

Sequence of Protein arginine N-methyltransferase 1 (Rattus norvegicus) (Q63009 whole entry, looked up, the tested form may be a part): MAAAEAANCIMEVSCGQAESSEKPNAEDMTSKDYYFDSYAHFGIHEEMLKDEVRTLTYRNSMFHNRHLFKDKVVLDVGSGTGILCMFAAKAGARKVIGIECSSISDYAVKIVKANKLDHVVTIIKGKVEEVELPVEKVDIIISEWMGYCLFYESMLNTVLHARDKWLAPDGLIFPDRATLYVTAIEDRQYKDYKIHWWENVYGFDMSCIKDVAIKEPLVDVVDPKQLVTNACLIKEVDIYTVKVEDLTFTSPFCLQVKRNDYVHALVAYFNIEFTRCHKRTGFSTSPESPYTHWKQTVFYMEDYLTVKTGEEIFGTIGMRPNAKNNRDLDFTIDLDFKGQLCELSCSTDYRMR
Sequence of Histone acetyltransferase KAT2A (Homo sapiens) (Q92830 2-837 limits assumed): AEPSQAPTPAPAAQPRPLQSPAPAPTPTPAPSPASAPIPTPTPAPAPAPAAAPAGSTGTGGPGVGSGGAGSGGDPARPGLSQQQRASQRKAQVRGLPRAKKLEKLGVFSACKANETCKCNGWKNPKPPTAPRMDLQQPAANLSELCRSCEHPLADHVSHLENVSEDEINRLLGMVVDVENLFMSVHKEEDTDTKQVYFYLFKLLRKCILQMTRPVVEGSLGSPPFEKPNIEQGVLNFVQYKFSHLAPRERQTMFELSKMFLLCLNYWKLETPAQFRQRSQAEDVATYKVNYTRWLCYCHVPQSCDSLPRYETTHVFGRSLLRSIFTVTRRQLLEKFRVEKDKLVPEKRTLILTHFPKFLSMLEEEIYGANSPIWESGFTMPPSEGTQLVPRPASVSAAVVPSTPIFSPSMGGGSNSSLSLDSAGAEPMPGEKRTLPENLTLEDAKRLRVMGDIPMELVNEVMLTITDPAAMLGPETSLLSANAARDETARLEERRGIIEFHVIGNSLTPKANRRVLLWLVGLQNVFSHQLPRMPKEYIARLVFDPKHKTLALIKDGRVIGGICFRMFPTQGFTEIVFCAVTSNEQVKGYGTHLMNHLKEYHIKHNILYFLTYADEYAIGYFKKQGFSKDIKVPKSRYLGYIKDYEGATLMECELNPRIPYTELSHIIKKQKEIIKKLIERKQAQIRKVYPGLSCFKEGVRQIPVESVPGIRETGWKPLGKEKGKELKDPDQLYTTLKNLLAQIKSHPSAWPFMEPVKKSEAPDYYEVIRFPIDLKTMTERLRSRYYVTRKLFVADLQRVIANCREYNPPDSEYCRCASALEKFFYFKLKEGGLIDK
Sequence of Protein arginine N-methyltransferase 5 (O14744 whole entry): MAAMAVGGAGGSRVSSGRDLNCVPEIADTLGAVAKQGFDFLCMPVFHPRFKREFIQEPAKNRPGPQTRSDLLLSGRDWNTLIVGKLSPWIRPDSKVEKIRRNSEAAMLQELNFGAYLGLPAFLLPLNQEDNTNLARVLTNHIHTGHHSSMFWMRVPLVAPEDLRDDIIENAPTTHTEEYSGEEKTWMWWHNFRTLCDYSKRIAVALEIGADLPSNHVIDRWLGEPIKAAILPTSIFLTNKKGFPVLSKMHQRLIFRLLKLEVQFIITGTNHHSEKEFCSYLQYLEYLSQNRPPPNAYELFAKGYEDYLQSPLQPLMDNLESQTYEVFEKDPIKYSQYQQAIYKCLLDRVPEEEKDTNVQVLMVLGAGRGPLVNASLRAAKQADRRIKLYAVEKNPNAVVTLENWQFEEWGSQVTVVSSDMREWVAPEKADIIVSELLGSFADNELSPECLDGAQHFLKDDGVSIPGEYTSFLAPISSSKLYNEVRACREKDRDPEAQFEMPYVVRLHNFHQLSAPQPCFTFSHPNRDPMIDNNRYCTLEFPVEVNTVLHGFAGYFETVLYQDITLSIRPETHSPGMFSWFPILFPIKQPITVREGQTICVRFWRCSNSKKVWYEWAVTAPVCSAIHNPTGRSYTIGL
Sequence of Histone-lysine N-methyltransferase EZH2 (Homo sapiens) (Q15910 whole entry, looked up): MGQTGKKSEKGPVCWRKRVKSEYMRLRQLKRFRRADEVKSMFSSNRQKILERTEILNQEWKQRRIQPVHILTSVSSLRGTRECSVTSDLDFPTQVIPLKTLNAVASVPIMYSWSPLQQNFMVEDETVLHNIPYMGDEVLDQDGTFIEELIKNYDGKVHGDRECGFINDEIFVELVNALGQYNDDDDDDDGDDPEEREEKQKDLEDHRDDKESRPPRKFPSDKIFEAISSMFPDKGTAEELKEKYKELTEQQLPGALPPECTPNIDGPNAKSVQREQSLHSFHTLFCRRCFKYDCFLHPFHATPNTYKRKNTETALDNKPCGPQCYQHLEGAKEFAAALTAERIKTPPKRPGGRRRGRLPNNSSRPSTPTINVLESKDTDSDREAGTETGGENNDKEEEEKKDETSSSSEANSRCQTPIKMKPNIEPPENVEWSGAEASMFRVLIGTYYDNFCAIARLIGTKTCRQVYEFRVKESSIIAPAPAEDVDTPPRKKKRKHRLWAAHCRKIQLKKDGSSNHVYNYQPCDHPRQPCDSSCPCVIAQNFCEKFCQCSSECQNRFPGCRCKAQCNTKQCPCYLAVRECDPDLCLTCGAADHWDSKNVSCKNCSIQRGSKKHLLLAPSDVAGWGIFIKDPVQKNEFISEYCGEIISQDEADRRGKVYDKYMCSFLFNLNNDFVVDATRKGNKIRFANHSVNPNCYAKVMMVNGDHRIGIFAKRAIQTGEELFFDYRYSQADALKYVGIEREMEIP
Sequence of Histone-lysine N-methyltransferase SUV39H1 (Homo sapiens) (O43463 whole entry): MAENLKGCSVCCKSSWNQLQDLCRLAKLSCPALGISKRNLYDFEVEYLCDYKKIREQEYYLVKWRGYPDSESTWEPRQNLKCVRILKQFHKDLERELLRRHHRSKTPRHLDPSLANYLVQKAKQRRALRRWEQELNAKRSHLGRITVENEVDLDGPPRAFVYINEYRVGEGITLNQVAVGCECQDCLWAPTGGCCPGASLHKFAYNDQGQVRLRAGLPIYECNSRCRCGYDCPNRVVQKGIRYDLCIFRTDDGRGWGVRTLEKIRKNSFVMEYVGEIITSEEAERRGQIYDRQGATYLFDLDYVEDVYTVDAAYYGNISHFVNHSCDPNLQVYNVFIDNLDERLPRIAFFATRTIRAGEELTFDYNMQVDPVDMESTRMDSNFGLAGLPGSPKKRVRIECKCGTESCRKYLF
Sequence of Histone-lysine N-methyltransferase, H3 lysine-79 specific (Homo sapiens) (Q8TEK3 whole entry, looked up): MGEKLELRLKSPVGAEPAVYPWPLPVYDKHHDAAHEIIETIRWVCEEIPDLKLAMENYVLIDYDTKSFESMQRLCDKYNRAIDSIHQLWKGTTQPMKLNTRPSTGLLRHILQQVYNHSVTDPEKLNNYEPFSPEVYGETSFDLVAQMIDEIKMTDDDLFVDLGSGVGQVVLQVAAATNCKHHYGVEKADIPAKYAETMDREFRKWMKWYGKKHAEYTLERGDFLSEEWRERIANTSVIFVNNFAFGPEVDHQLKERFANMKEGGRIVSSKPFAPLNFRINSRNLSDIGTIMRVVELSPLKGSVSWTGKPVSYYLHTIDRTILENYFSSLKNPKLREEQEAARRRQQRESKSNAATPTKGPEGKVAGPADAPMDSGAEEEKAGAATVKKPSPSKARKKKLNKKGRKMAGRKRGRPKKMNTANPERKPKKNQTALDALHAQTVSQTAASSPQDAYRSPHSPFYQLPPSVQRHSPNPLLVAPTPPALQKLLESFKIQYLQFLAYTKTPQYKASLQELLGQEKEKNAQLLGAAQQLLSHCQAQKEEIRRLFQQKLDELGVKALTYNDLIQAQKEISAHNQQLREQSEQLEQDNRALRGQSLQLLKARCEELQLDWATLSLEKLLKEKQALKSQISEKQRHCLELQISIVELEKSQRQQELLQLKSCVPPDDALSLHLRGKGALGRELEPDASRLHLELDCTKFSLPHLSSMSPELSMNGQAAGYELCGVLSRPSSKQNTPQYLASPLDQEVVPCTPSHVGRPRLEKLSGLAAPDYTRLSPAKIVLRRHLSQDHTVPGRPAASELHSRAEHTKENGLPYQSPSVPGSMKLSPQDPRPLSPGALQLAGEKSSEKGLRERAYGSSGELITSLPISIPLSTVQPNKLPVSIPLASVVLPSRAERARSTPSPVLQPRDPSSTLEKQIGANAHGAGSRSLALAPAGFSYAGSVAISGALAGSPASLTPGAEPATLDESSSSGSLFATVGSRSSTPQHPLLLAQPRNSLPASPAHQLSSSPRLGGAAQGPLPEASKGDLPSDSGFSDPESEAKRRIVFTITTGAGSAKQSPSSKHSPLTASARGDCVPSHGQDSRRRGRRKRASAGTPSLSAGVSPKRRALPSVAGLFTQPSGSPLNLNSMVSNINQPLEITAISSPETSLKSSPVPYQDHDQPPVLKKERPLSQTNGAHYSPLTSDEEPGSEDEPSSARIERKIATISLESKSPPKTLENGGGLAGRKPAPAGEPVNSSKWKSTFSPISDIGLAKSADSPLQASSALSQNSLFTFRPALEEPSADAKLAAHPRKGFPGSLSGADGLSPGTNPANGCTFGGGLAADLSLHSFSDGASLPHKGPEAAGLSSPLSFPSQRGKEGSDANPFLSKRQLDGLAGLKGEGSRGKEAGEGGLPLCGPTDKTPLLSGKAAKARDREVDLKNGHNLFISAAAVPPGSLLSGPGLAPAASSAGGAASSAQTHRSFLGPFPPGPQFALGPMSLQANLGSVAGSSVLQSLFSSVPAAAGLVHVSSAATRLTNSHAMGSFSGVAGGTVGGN

In the case of `CN(CCN)Cc1ccccc1Sc1ccccc1Cl`, the inhibition [1] is reported as “Active”, the Activity [2] is reported as “Active” and the Activity [3] is reported as “Active”. The IC50 [4] was greater than 100000 nM, the IC50 [5] was 1.2 nM and the inhibition [6] was “Active”. For the same molecule, the inhibition [7] was “Active”, the inhibition [8] was “Active” and the inhibition [9] was “Active”. The inhibition [10] was “Active”, the inhibition [11] was “Active” and the inhibition [12] was “Active”. The Activity [13] was “Dose-dependent effect”, the Activity [14] was “Active” and the Activity [15] was “Non-Toxic”. For the same molecule, the IC50 [16] was 3210 nM, the IC50 [17] was 810 nM and the inhibition [18] was “Dose-dependent effect”. The Activity [19] was “Dose-dependent effect” and the Activity [20] was “Active”.
